Measurements published in ChEMBL document CHEMBL3045340, “Synthesis and antifungal activity of novel bisdithiocarbamate derivatives of carbohydrates against Fusarium oxysporum f. sp. lini” (2000).
The source made the active and inactive calls. The rule behind the calls is not given here.

The molecules below were run on Fusarium oxysporum f. sp. lini (assay: Antifungal activity against Fusarium oxysporum f. sp. lini assessed as inhibition of radial fungal growth at 0.58 mM after 6 days). Conditions: 144 h, read-out: GI.
Type: functional
How it was run: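 Mycelial plug (6 mm) cut from margin of 4-day-old MEA culture placed on MEA plates containing compound (DMF vehicle, ≤1% v/v final) at 0.58 mM dithiocarbamoyl equivalent; 20 °C, 12 h photoperiod; colony diameter read daily over 6 days; percent growth inhibition versus untreated culture; three replicates per treatment, two runs; two-sample t-test, P 0.01.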

Molecule	inhibition of growth at 580 µM [%]
CCN(CC)C(=S)SC[C@H]1OC(O)[C@H](O)[C@@H](SC(=S)N(CC)CC)[C@@H]1O (stereo not given in full)	18
CCN(CC)C(=S)SCC(O)CSC(=S)N(CC)CC	30
CCN(CC)C(=S)SC[C@H](O)[C@H]1O[C@@H]2OC(C)(C)O[C@@H]2[C@H]1SC(=S)N(CC)CC	17
CCN(CC)C(=S)SCC(CSC(=S)N(CC)CC)OC(C)=O	12
CCSC(=S)NCC(O)CNC(=S)SCC	27
CCN(CC)C(=S)SCC(O)CO (racemic)	10
CCN(CC)C(=S)SCC(=O)CSC(=S)N(CC)CC	12
CCCCCCCC(=O)OC(CSC(=S)N(CC)CC)CSC(=S)N(CC)CC	7
CCCC(=O)OC(CSC(=S)N(CC)CC)CSC(=S)N(CC)CC	12

The molecules below were run on Fusarium oxysporum f. sp. lini (assay: Induction of delay in spore germination of Fusarium oxysporum f. sp. lini). Conditions: not given.
Type: functional, organism-based
How it was run: (§1)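 Fayret liquid medium with compound in DMF at 0.58 mM dithiocarbamoyl equivalent, inoculated with glass-wool-filtered spores (hemocytometer count) from 10-day-old MEA culture to 104 spores mL-1; shaken at 90 tpm, 20 °C, 12 h photoperiod, 7 days; spore germination and hyphal morphology of treated versus untreated fungus examined by light microscopy.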

Molecule	Activity
CCN(CC)C(=S)SC[C@H]1OC(O)[C@H](O)[C@@H](SC(=S)N(CC)CC)[C@@H]1O (stereo not given in full)	Active
CCN(CC)C(=S)SCC(O)CSC(=S)N(CC)CC	Active
CCN(CC)C(=S)SC[C@H](O)[C@H]1O[C@@H]2OC(C)(C)O[C@@H]2[C@H]1SC(=S)N(CC)CC	Active
CCSC(=S)NCC(O)CNC(=S)SCC	Active

These molecules were tested on Fusarium oxysporum f. sp. lini (assay: Induction of morphological alterations in Fusarium oxysporum f. sp. lini). Conditions: not given.
Type: functional, organism-based
How it was run: as §1

Molecule	Activity
CCN(CC)C(=S)SC[C@H]1OC(O)[C@H](O)[C@@H](SC(=S)N(CC)CC)[C@@H]1O (stereo not given in full)	Active
CCN(CC)C(=S)SCC(O)CSC(=S)N(CC)CC	Active
CCSC(=S)NCC(O)CNC(=S)SCC	Active

What follows are molecules tested on Fusarium oxysporum f. sp. lini (assay: Antifungal activity against Fusarium oxysporum f. sp. lini assessed as inhibition of radial fungal growth at 100 ppm after 6 days). Conditions: not given.
Type: functional
How it was run: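 Radial growth on malt extract agar. Compounds dissolved in N,N-dimethylformamide (final ≤1% v/v) were mixed into molten MEA at 50 °C, giving 0.58 mM equivalent of dithiocarbamoyl group. A 6 mm plug from the margin of a 4-day MEA culture was placed on each plate. Plates were held at 20 °C under a 12 h photoperiod, with colony diameter read daily for 6 days. Two runs, three replicates each; two-sample t-test against untreated cultures.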

Molecule	growth inhibition (GI) [%]
maneb	12

Same assay, conditions: 144 h, read-out: GI

Molecule	inhibition of growth at 100 ppm [%]
CCN(CC)C(=S)S [DITIOCARB SODIUM]	18

The molecules below were run on Fusarium oxysporum f. sp. lini (assay: Inhibition of spore germination of Fusarium oxysporum f. sp. lini). Conditions: not given.
Type: functional, organism-based
How it was run: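 Liquid Fayret medium held N,N-dimethylformamide solutions at 0.58 mM equivalent of dithiocarbamoyl group. Spores were washed from a 10-day MEA culture, glass-wool filtered, counted by hemocytometer and seeded at 10^4 spores mL-1. Tubes were shaken at 90 tpm at 20 °C under a 12 h photoperiod for 7 days. Germination timing and hyphal morphology were assessed by light microscopy against untreated controls.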

Molecule	inhibition
maneb	Active
CCN(CC)C(=S)S [DITIOCARB SODIUM]	Active
